Source: ChEMBL document CHEMBL1154044, “5-Nitro-2-furyl derivative actives against Trypanosoma cruzi: preliminary in vivo studies” (Eur J Med Chem, 2009)
Calls of active or inactive are those of the source. No cut-off for these calls is given here.

Columns and labels:
[1] = system: Mus musculus; experiment: Toxicity in CD1 mouse assessed as hematocrite level at 450 mg/kg, po after 3 days; assay type: organism-based; set-up: dose 450 mg/kg, route oral; details: in vivo, 72 h
Summary of the method: (§1)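 Healthy female CD1 mice (5–7 per group) received a single oral dose of 450 mg/kg or an i.p. dose of 300 mg/kg, with vehicle controls. On day 3 they were sacrificed under ether anaesthesia. Blood was drawn from the subclavian artery and kept at 0 °C in EDTA or heparin. Leukocytes, haemoglobin, haematocrit, GPT and GOT were measured within 24 h and compared with normal ranges.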

[2] = system: Mus musculus; experiment: Toxicity in CD1 mouse liver at 450 mg/kg, po after 3 days by histological study; assay type: organism-based; set-up: dose 450 mg/kg, route oral; details: in vivo, 72 h
Summary of the method: (§2)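 Healthy female CD1 mice (20–22 g), 5–7 per group, given a single oral (intragastric) or i.p. dose in saline:Tween 80 (4:1) vehicle. Sacrificed on day 3 after ether anaesthesia. Organs fixed in 10% aqueous formalin for histology. Scored against untreated animals from no change to +++ (many changes).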

[3] = system: Mus musculus; experiment: Toxicity in CD1 mouse assessed as increase in weight respect to day zero at 300 mg/kg, ip after 3 days; assay type: organism-based; set-up: dose 300 mg/kg, route intraperitoneal; details: in vivo, 72 h
Summary of the method: (§3)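 Healthy 2-month-old female CD1 mice (20–22 g, 5–7 per group) received one dose. Oral doses of 450 or 300 mg/kg were given by intragastric syringe; i.p. doses of 300 or 150 mg/kg by injection. Drugs were suspended in saline:Tween 80 (4:1), and a vehicle-only control was included. Mice were weighed and observed daily for 3 days. Weight change is expressed as percent relative to day zero.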

[4] = system: Trypanosoma cruzi; experiment: Antitrypanosomal activity against Trypanosoma cruzi infected in po dosed CD1 mouse assessed as prevention of inflammatory infiltrates in heart administered daily for 14 days measured on day 45; assay type: functional, organism-based
Summary of the method: (§4)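 T. cruzi, a Uruguayan patient isolate, was inoculated intradermally into 2-month-old female CD1 mice (20–22 g). Dosing began on day 15 after parasitaemia was observed. Drugs were suspended in saline:Tween 80 (4:1) and given by intragastric syringe once daily for 14 days, with untreated controls. On day 45 after treatment start, heart and muscle sections were scored by two independent observers for amastigotes and inflammatory infiltrates. Groups had 5–7 mice.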

[5] = system: Mus musculus; experiment: Toxicity in CD1 mouse assessed as glutamic-pyruvate transaminase level at 450 mg/kg, po after 3 days; assay type: organism-based; set-up: dose 450 mg/kg, route oral; details: in vivo, 72 h; summary of the method: as §1
[6] = system: Mus musculus; experiment: Toxicity in CD1 mouse kidney at 300 mg/kg, ip after 3 days by histological study; assay type: organism-based; set-up: dose 300 mg/kg, route intraperitoneal; details: in vivo, 72 h; summary of the method: as §2
[7] = system: Mus musculus; experiment: Toxicity in CD1 mouse assessed as increase in weight respect to day zero at 450 mg/kg, po after 3 days; details: in vivo, 72 h
[8] = system: Trypanosoma cruzi; experiment: Antitrypanosomal activity against Trypanosoma cruzi infected in po dosed CD1 mouse assessed as prevention of amastigote nest in heart administered daily for 14 days measured on day 45; assay type: functional, organism-based; summary of the method: as §4
[9] = system: Mus musculus; experiment: Toxicity in CD1 mouse lung at 450 mg/kg, po after 3 days by histological study; assay type: organism-based; set-up: dose 450 mg/kg, route oral; details: in vivo, 72 h; summary of the method: as §2
[10] = system: Mus musculus; experiment: Toxicity in CD1 mouse liver at 300 mg/kg, ip after 3 days by histological study; assay type: organism-based; set-up: dose 300 mg/kg, route intraperitoneal; details: in vivo, 72 h; summary of the method: as §2
[11] = system: Mus musculus; experiment: Toxicity in CD1 mouse assessed as survival at 450 mg/kg, po after 3 days; assay type: organism-based; set-up: dose 450 mg/kg, route oral; details: in vivo, 72 h
Summary of the method: (§5)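 Healthy 2-month-old female CD1 mice (20–22 g), groups of 5–7, given one oral dose by intragastric syringe or one i.p. injection. Compound suspended in saline:Tween 80 (4:1) with sonication just before dosing; vehicle-treated controls included. Weighed and observed daily over 3 days for skin, physical aspect, activity and faeces; survival recorded at day 3.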

[12] = system: Mus musculus; experiment: Toxicity in CD1 mouse heart at 450 mg/kg, po after 3 days by histological study; assay type: organism-based; set-up: dose 450 mg/kg, route oral; details: in vivo, 72 h; summary of the method: as §2
[13] = system: Mus musculus; experiment: Toxicity in CD1 mouse assessed as haemoglobin level at 300 mg/kg, ip after 3 days; assay type: organism-based; set-up: dose 300 mg/kg, route intraperitoneal; details: in vivo, 72 h; summary of the method: as §1
[14] = system: Mus musculus; experiment: Toxicity in CD1 mouse assessed as glutamic-pyruvate transaminase level at 300 mg/kg, ip after 3 days; assay type: organism-based; set-up: dose 300 mg/kg, route intraperitoneal; details: in vivo, 72 h; summary of the method: as §1
[15] = system: Mus musculus; experiment: Toxicity in CD1 mouse assessed as survival at 300 mg/kg, ip after 3 days; assay type: organism-based; set-up: dose 300 mg/kg, route intraperitoneal; details: in vivo, 72 h; summary of the method: as §5
[16] = system: Mus musculus; experiment: Toxicity in CD1 mouse assessed as hematocrite level at 300 mg/kg, ip after 3 days; assay type: organism-based; set-up: dose 300 mg/kg, route intraperitoneal; details: in vivo, 72 h; summary of the method: as §1
[17] = system: Mus musculus; experiment: Toxicity in CD1 mouse intestine at 450 mg/kg, po after 3 days by histological study; assay type: organism-based; set-up: dose 450 mg/kg, route oral; details: in vivo, 72 h; summary of the method: as §2
[18] = system: Trypanosoma cruzi; experiment: Growth inhibition of Trypanosoma cruzi Tulahuen 2 epimastigote at 5 uM after 5 days; assay type: functional; set-up: Activity: scale not given: the % may be the effect or the level left; details: for inhibition of growth at 5 µM: Trypanosoma cruzi, Tulahuen 2, 120 h, read-out: GI
[19] = system: Mus musculus; experiment: Toxicity in CD1 mouse assessed as glutamic-oxalacetate transaminase level at 300 mg/kg, ip after 3 days; assay type: organism-based; set-up: dose 300 mg/kg, route intraperitoneal; details: in vivo, 72 h; summary of the method: as §1
[20] = system: Mus musculus; experiment: Toxicity in CD1 mouse assessed as leukocyte level at 300 mg/kg, ip after 3 days; assay type: organism-based; set-up: dose 300 mg/kg, route intraperitoneal; details: in vivo, 72 h; summary of the method: as §1
[21] = system: Mus musculus; experiment: Toxicity in CD1 mouse kidney at 450 mg/kg, po after 3 days by histological study; assay type: organism-based; set-up: dose 450 mg/kg, route oral; details: in vivo, 72 h; summary of the method: as §2
[22] = system: Mus musculus; experiment: Toxicity in CD1 mouse brain at 450 mg/kg, po after 3 days by histological study; assay type: organism-based; set-up: dose 450 mg/kg, route oral; details: in vivo, 72 h; summary of the method: as §2
[23] = system: Mus musculus; experiment: Toxicity in CD1 mouse intestine at 300 mg/kg, ip after 3 days by histological study; assay type: organism-based; set-up: dose 300 mg/kg, route intraperitoneal; details: in vivo, 72 h; summary of the method: as §2
[24] = system: Mus musculus; experiment: Toxicity in CD1 mouse brain at 300 mg/kg, ip after 3 days by histological study; assay type: organism-based; set-up: dose 300 mg/kg, route intraperitoneal; details: in vivo, 72 h; summary of the method: as §2
[25] = system: Mus musculus; experiment: Toxicity in CD1 mouse lung at 300 mg/kg, ip after 3 days by histological study; assay type: organism-based; set-up: dose 300 mg/kg, route intraperitoneal; details: in vivo, 72 h; summary of the method: as §2
[26] = system: Mus musculus; experiment: Toxicity in CD1 mouse assessed as haemoglobin level at 450 mg/kg, po after 3 days; assay type: organism-based; set-up: dose 450 mg/kg, route oral; details: in vivo, 72 h; summary of the method: as §1
[27] = system: Mus musculus; experiment: Toxicity in CD1 mouse assessed as leukocyte level at 450 mg/kg, po after 3 days; assay type: organism-based; set-up: dose 450 mg/kg, route oral; details: in vivo, 72 h; summary of the method: as §1
[28] = system: Mus musculus; experiment: Toxicity in CD1 mouse heart at 300 mg/kg, ip after 3 days by histological study; assay type: organism-based; set-up: dose 300 mg/kg, route intraperitoneal; details: in vivo, 72 h; summary of the method: as §2
[29] = system: Mus musculus; experiment: Toxicity in CD1 mouse assessed as glutamic-oxalacetate transaminase level at 450 mg/kg, po after 3 days; assay type: organism-based; set-up: dose 450 mg/kg, route oral; details: in vivo, 72 h; summary of the method: as §1
[30] = system: Mus musculus; experiment: Toxicity in CD1 mouse assessed as decrease in weight respect to day zero at 450 mg/kg, po after 3 days; assay type: organism-based; set-up: dose 450 mg/kg, route oral; scale not given: the % may be the effect or the level left; details: in vivo, 72 h; summary of the method: as §3

Compound: CCCCCCOC(=O)N/N=C/C=C/c1ccc([N+](=O)[O-])o1
- Activity [1]: 42.1%
- Activity [2]: Toxic
- Activity [3]: 2%
- Activity [4]: Active
- Activity [5]: 42 IU/L
- Activity [6]: Non-toxic
- Activity [7]: 2%
- Activity [8]: Active
- Activity [9]: Non-toxic
- Activity [10]: Toxic
- Activity [11]: Non-toxic
- Activity [12]: Non-toxic
- Activity [13]: 12 g/dL
- Activity [14]: 33 IU/L
- Activity [15]: Non-toxic
- Activity [16]: 22.9%
- Activity [17]: Non-toxic
- Activity [18]: 86%
- Activity [19]: 172 IU/L
- Activity [20]: 5300 µL⁻¹
- Activity [21]: Toxic
- Activity [22]: Non-toxic
- Activity [23]: Non-toxic
- Activity [24]: Non-toxic
- Activity [25]: Non-toxic
- Activity [26]: 13.5 g/dL
- Activity [27]: 6600 µL⁻¹
- Activity [28]: Non-toxic
- Activity [29]: 164 IU/L

Compound: CCCCCCNC(=O)/C=C/c1ccc([N+](=O)[O-])o1
- Activity [1]: 30.4%
- Activity [2]: Toxic
- Activity [3]: 2%
- Activity [30]: 0%
- Activity [5]: 22.7 IU/L
- Activity [6]: Non-toxic
- Activity [9]: Toxic
- Activity [10]: Toxic
- Activity [11]: Non-toxic
- Activity [12]: Toxic
- Activity [13]: 11.3 g/dL
- Activity [14]: 52.8 IU/L
- Activity [15]: Non-toxic
- Activity [17]: Non-toxic
- inhibition of growth at 5 µM [18]: 82%
- Activity [19]: 129 IU/L
- Activity [20]: 12100 µL⁻¹
- Activity [21]: Non-toxic
- Activity [22]: Non-toxic
- Activity [23]: Non-toxic
- Activity [24]: Non-toxic
- Activity [25]: Toxic
- Activity [26]: 11.5 g/dL
- Activity [27]: 86000 µL⁻¹
- Activity [28]: Toxic
- Activity [29]: 69.8 IU/L

Compound: CCCCOC(=O)N/N=C/C=C/c1ccc([N+](=O)[O-])o1
- Activity [2]: Toxic
- Activity [3]: 2%
- Activity [30]: 2%
- Activity [5]: 22.6 IU/L
- Activity [6]: Non-toxic
- Activity [9]: Non-toxic
- Activity [10]: Toxic
- Activity [11]: Non-toxic
- Activity [12]: Non-toxic
- Activity [13]: 11.8 g/dL
- Activity [14]: 17 IU/L
- Activity [15]: Non-toxic
- Activity [16]: 37.2%
- Activity [17]: Non-toxic
- inhibition of growth at 5 µM [18]: 87%
- Activity [19]: 76.5 IU/L
- Activity [20]: 31800 µL⁻¹
- Activity [21]: Non-toxic
- Activity [22]: Non-toxic
- Activity [23]: Non-toxic
- Activity [24]: Non-toxic
- Activity [25]: Non-toxic
- Activity [26]: 13.5 g/dL
- Activity [27]: 26600 µL⁻¹
- Activity [28]: Non-toxic
- Activity [29]: 72 IU/L

Compound: CCCCCCCOC(=O)N/N=C/C=C/c1ccc([N+](=O)[O-])o1
- Activity [1]: 39.4%
- Activity [2]: Toxic
- Activity [3]: 4%
- Activity [30]: 0%
- Activity [5]: 62.7 IU/L
- Activity [6]: Non-toxic
- Activity [9]: Non-toxic
- Activity [10]: Toxic
- Activity [11]: Non-toxic
- Activity [12]: Non-toxic
- Activity [13]: 14.2 g/dL
- Activity [14]: 46.1 IU/L
- Activity [15]: Non-toxic
- Activity [17]: Non-toxic
- inhibition of growth at 5 µM [18]: 90%
- Activity [19]: 77.7 IU/L
- Activity [20]: 11100 µL⁻¹
- Activity [21]: Non-toxic
- Activity [22]: Non-toxic
- Activity [23]: Non-toxic
- Activity [24]: Non-toxic
- Activity [25]: Non-toxic
- Activity [26]: 13.4 g/dL
- Activity [27]: 9010 µL⁻¹
- Activity [28]: Non-toxic
- Activity [29]: 139 IU/L
